Measured values from ChEMBL document CHEMBL4706495, “A novel class of small molecule inhibitors with radioprotective properties” (Eur J Med Chem, 2020).

Tests used:
Jurkat [1] = assay: Cytotoxicity against human Jurkat cells assessed as cell viability at 10 uM measured after 48 hrs by WST-1 assay relative to control; format: functional; settings: read-out: Activity
Method in brief: (§1)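 Ten-line human panel (9 cancer, 1 non-cancerous). Cells were seeded at a pre-established optimal density (500–30 × 10³ per well) and settled overnight. Compounds came from 10 mM DMSO stocks and were tested at two concentrations. WST-1 readout followed the manufacturer's protocol at the end of cultivation. Viability is expressed as % of untreated control cells, mean of three independent experiments.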

MOLT-4 [2] = assay: Cytotoxicity against human MOLT-4 cells assessed as cell viability at 10 uM measured after 48 hrs by WST-1 assay relative to control; format: functional; settings: read-out: Activity; method in brief: as §1
A549 [3] = assay: Cytotoxicity against human A549 cells assessed as cell viability at 10 uM measured after 48 hrs by WST-1 assay relative to control; format: functional; settings: read-out: Activity; method in brief: as §1
HT-29 [4] = assay: Cytotoxicity against human HT-29 cells assessed as cell viability at 10 uM measured after 48 hrs by WST-1 assay relative to control; format: functional; settings: read-out: Activity; method in brief: as §1
PANC-1 [5] = assay: Cytotoxicity against human PANC-1 cells assessed as cell viability at 10 uM measured after 48 hrs by WST-1 assay relative to control; format: functional; settings: read-out: Activity; method in brief: as §1
A2780 [6] = assay: Cytotoxicity against human A2780 cells assessed as cell viability at 10 uM measured after 48 hrs by WST-1 assay relative to control; format: functional; settings: read-out: Activity; method in brief: as §1
HeLa [7] = assay: Cytotoxicity against human HeLa cells assessed as cell viability at 10 uM measured after 48 hrs by WST-1 assay relative to control; format: functional; settings: read-out: Activity; method in brief: as §1
MCF7 [8] = assay: Cytotoxicity against human MCF7 cells assessed as cell viability at 10 uM measured after 48 hrs by WST-1 assay relative to control; format: functional; settings: read-out: Activity; method in brief: as §1
SAOS-2 [9] = assay: Cytotoxicity against human SAOS-2 cells assessed as cell viability at 10 uM measured after 48 hrs by WST-1 assay relative to control; format: functional; settings: read-out: Activity; method in brief: as §1
Jurkat [10] = assay: Cytotoxicity against human Jurkat cells assessed as cell viability at 100 uM measured after 48 hrs by WST-1 assay relative to control; format: functional; settings: read-out: Activity; method in brief: as §1
MOLT-4 [11] = assay: Cytotoxicity against human MOLT-4 cells assessed as cell viability at 100 uM measured after 48 hrs by WST-1 assay relative to control; format: functional; settings: read-out: Activity; method in brief: as §1
A549 [12] = assay: Cytotoxicity against human A549 cells assessed as cell viability at 100 uM measured after 48 hrs by WST-1 assay relative to control; format: functional; settings: read-out: Activity; method in brief: as §1
HT-29 [13] = assay: Cytotoxicity against human HT-29 cells assessed as cell viability at 100 uM measured after 48 hrs by WST-1 assay relative to control; format: functional; settings: read-out: Activity; method in brief: as §1
PANC-1 [14] = assay: Cytotoxicity against human PANC-1 cells assessed as cell viability at 100 uM measured after 48 hrs by WST-1 assay relative to control; format: functional; settings: read-out: Activity; method in brief: as §1
A2780 [15] = assay: Cytotoxicity against human A2780 cells assessed as cell viability at 100 uM measured after 48 hrs by WST-1 assay relative to control; format: functional; settings: read-out: Activity; method in brief: as §1
HeLa [16] = assay: Cytotoxicity against human HeLa cells assessed as cell viability at 100 uM measured after 48 hrs by WST-1 assay relative to control; format: functional; settings: read-out: Activity; method in brief: as §1
MCF7 [17] = assay: Cytotoxicity against human MCF7 cells assessed as cell viability at 100 uM measured after 48 hrs by WST-1 assay relative to control; format: functional; settings: read-out: Activity; method in brief: as §1
SAOS-2 [18] = assay: Cytotoxicity against human SAOS-2 cells assessed as cell viability at 100 uM measured after 48 hrs by WST-1 assay relative to control; format: functional; settings: read-out: Activity; method in brief: as §1
[19] = Cytotoxicity against human MRC5 cells assessed as cell viability at 100 uM measured after 48 hrs by WST-1 assay relative to control; format: cell-based; settings: read-out: Activity; method in brief: as §1
A549 [20] = assay: Cytotoxicity against human A549 cells assessed as reduction in cell viability incubated for 24 hrs by MTT assay; format: functional, cell-based; settings: A549, 24 h
Method in brief: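 A-549 cells in DMEM with 10% FBS and 1% penicillin-streptomycin were attached overnight. Compounds were prepared in PBS and serially diluted in DMEM, then incubated 24 h. Viability was read by colorimetric MTT reduction against an untreated control on each plate (100%). IC50 came from four-parameter nonlinear regression of the log concentration-response curve, mean ± SEM. MTC is the highest concentration not differing from control (t-test).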

A549 [21] = assay: Cytotoxicity against human A549 cells assessed as maximum tolerated concentration incubated for 24 hrs by MTT assay; format: functional
Method in brief: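 A-549 cells in DMEM with 10% FBS and 1% penicillin-streptomycin, left to attach overnight. Compounds made up in PBS, serially diluted in DMEM, incubated 24 h, then viability read by MTT reduction against untreated controls on each plate. MTC taken as the highest concentration showing no significant difference from non-treated control (t-test).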

MOLT-4 [22] = assay: Radioprotective activity against gamma irradiation-induced apoptosis in human MOLT-4 cells assessed as viable cells at 100 uM pretreated with compound for 1 hr followed by gamma irradiation and measured after 24 hrs by annexinV/propidium iodide staining based flow cytometry (reference value: 40 %); format: functional; settings: MOLT-4, light or radiation study, time 25 hrs, read-out: Activity
[23] = Toxicity in C57Bl/6 mouse assessed as mouth death at 100 mg/kg, ip measured after 30 days; format: organism-based; settings: in vivo, 720 h, time 30 day
Method in brief: (§2)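 Safety in C57Bl/6 mice (27 ± 3 g) given a single 100 mg/kg i.p. injection without irradiation. Deaths, adverse effects and body weight followed over 30 days against an untreated control group. Weight reported as change from day 0.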

[24] = Toxicity in C57Bl/6 mouse assessed as adverse effects at 100 mg/kg, ip measured after 30 days; format: organism-based; settings: in vivo, 720 h, time 30 day; method in brief: as §2
[25] = Toxicity in C57Bl/6 mouse assessed as average body weight at 100 mg/kg, ip and measured immediately (reference value: 26.3 +/- 2.4 g); format: organism-based; settings: in vivo
[26] = Toxicity in C57Bl/6 mouse assessed as average body weight at 100 mg/kg, ip measured after 30 days (reference value: 27 +/ 3.2 g); format: organism-based; settings: in vivo, 720 h, time 30 day
[27] = Toxicity in C57Bl/6 mouse assessed as change in body weight at 100 mg/kg, ip measured after 30 days (reference value: 103 +/- 12 %); format: organism-based; settings: in vivo, 720 h, time 30 day
Mus musculus [28] = assay: Radioprotective activity in C57Bl/6 mouse assessed as median survival time at 100 mg/kg, ip administered 5 min prior to gamma-irradation at 8.5 Gy and measured after 30 days (reference value: 12 days); format: functional
Mus musculus [29] = assay: Radioprotective activity in C57Bl/6 mouse assessed as average body weight at 100 mg/kg, ip administered 5 min prior to gamma-irradation at 8.5 Gy and measured immediately (reference value: 25.4 +/- 2.6 g); format: functional
Mus musculus [30] = assay: Radioprotective activity in C57Bl/6 mouse assessed as average body weight at 100 mg/kg, ip administered 5 min prior to gamma-irradation at 8.5 Gy and measured after 30 days; format: functional
Mus musculus [31] = assay: Radioprotective activity in C57Bl/6 mouse assessed as body weight gain at 100 mg/kg, ip administered 5 min prior to gamma-irradation at 8.5 Gy measured after 30 days relative to control; format: functional

Structure (SMILES): COc1cccc(OC)c1OCC(O)CN1CCN(CCO)CC1 (stereo unspecified)
- viability at 10 µM (Jurkat [1]): 110%
- viability at 10 µM (MOLT-4 [2]): 105%
- viability at 10 µM (A549 [3]): 97%
- viability at 10 µM (HT-29 [4]): 102%
- viability at 10 µM (PANC-1 [5]): 104%
- viability at 10 µM (A2780 [6]): 95%
- viability at 10 µM (HeLa [7]): 101%
- viability at 10 µM (MCF7 [8]): 101%
- viability at 10 µM (SAOS-2 [9]): 106%
- viability at 100 µM (Jurkat [10]): 84%
- viability at 100 µM (MOLT-4 [11]): 76%
- viability at 100 µM (A549 [12]): 99%
- viability at 100 µM (HT-29 [13]): 141%
- viability at 100 µM (PANC-1 [14]): 115%
- viability at 100 µM (A2780 [15]): 83%
- viability at 100 µM (HeLa [16]): 94%
- viability at 100 µM (MCF7 [17]): 90%
- viability at 100 µM (SAOS-2 [18]): 82%
- viability at 48 h, 100 µM [19]: 115%
- IC50 (A549 [20]): 7.81 mM
- MTD (A549 [21]): 1.56 mM
- viability at 100 µM (MOLT-4 [22]): 61%
- Activity [23]: Non-Toxic
- Activity [24]: Non-Toxic
- Activity [25]: 27 g
- Activity [26]: 27.6 g
- Activity [27]: 102%
- MST (Mus musculus [28]): 12 days
- Activity (Mus musculus [29]): 27.3 g
- Activity (Mus musculus [30]): 27.7 g
- Activity (Mus musculus [31]): 109%
